Measurements published in ChEMBL document CHEMBL4265940, “Synthesis of scutellarein derivatives with antiproliferative activity and selectivity through the intrinsic pathway” (Eur J Med Chem, 2018).
The source made the active and inactive calls. No cut-off for these calls is given here.

Experiments:
L02 = assay: Cytotoxicity against human LO2 cells assessed as decrease in cell viability after 72 hrs by MTT assay; format: cell-based; conditions: L02, 72 h
Outline: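 L-O2 normal human liver cells tested for growth inhibition by MTT. Formazan was dissolved in DMSO and optical density read. IC50 values were derived.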

MCF7 [1] = assay: Antiproliferative activity against human MCF7 cells after 72 hrs by MTT assay; format: functional, cell-based; conditions: MCF7, 72 h
Outline: (§1)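 Log-phase tumour cells seeded and held 24 h at 37 °C in humidified 5% CO2, then exposed to test agents for 72 h. MTT (5 mg/mL stock) added for a further 4 h, formazan dissolved in DMSO with 10 min shaking at room temperature, optical density read, IC50 calculated.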

A549 = assay: Antiproliferative activity against human A549 cells after 72 hrs by MTT assay; format: functional, cell-based; conditions: A549, 72 h; outline: as §1
Bel-7402 = assay: Antiproliferative activity against human Bel7402 cells after 72 hrs by MTT assay; format: functional, cell-based; conditions: Bel-7402, 72 h; outline: as §1
MCF7 [2] = assay: Induction of apoptosis in human MCF7 cells assessed as upregulation of Bax after 48 hrs by Western blot analysis; format: functional, cell-based
Outline: (§2)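 MCF-7 cells treated 48 h at 0, 0.75, 1.5 and 3 µM, lysed, and spun at 14000 g for 10 min at 4 °C. Protein was measured by BCA and 25 µg lysate run on 12% SDS-PAGE, then transferred to nitrocellulose and blocked with 5% milk. Blots were probed overnight at 4 °C with monoclonal antibodies to Bcl-2, Bax, cyto-c, caspase-9, caspase-3 and GAPDH, with ECL detection.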

MCF7 [3] = assay: Induction of apoptosis in human MCF7 cells assessed as increase in caspase-3 level at 0.75 to 3 uM after 48 hrs by Western blot analysis; format: functional, cell-based; outline: as §2
MCF7 [4] = assay: Cell cycle arrest in human MCF7 cells assessed as accumulation at S phase at 0.75 uM after 48 hrs by propidium iodide staining based flow cytometry (reference value: 36.11%); format: functional
MCF7 [5] = assay: Cell cycle arrest in human MCF7 cells assessed as accumulation at S phase at 3 uM after 48 hrs by propidium iodide staining based flow cytometry (reference value: 36.11%); format: functional
MCF7 [6] = assay: Induction of apoptosis in human MCF7 cells after 48 hrs by Annexin V-FITC/PI staining based flow cytometry; format: functional, cell-based
MCF7 [7] = assay: Induction of apoptosis in human MCF7 cells assessed as increase in cytochrome c release at 0.75 to 3 uM after 48 hrs by Western blot analysis; format: functional, cell-based; outline: as §2
MCF7 [8] = assay: Induction of apoptosis in human MCF7 cells assessed as increase in caspase-9 level at 0.75 to 3 uM after 48 hrs by Western blot analysis; format: functional, cell-based; outline: as §2
MCF7 [9] = assay: Cell cycle arrest in human MCF7 cells assessed as accumulation at G2/M phase at 1.5 uM after 48 hrs by propidium iodide staining based flow cytometry (reference value: 22.40%); format: functional
MCF7 [10] = assay: Induction of apoptosis in human MCF7 cells assessed as necrotic cells at 0.75 uM after 48 hrs by Annexin V-FITC/PI staining based flow cytometry (reference value: 0.19%); format: functional
MCF7 [11] = assay: Induction of apoptosis in human MCF7 cells assessed as late apoptotic cells at 3 uM after 48 hrs by Annexin V-FITC/PI staining based flow cytometry (reference value: 1.99%); format: functional
MCF7 [12] = assay: Induction of apoptosis in human MCF7 cells assessed as early apoptotic cells at 1.5 uM after 48 hrs by Annexin V-FITC/PI staining based flow cytometry (reference value: 4.10%); format: functional
MCF7 [13] = assay: Induction of apoptosis in human MCF7 cells assessed as viable cells at 0.75 uM after 48 hrs by Annexin V-FITC/PI staining based flow cytometry (reference value: 93.72%); format: functional; conditions: MCF7, 48 h, read-out: Activity
MCF7 [14] = assay: Induction of apoptosis in human MCF7 cells assessed as necrotic cells at 3 uM after 48 hrs by Annexin V-FITC/PI staining based flow cytometry (reference value: 0.19%); format: functional
MCF7 [15] = assay: Induction of mitochondrial membrane depolarization in human MCF7 cells assessed as collapse of mitochondrial membrane potential at 1.5 uM after 48 hrs by JC-1 staining based flow cytometry (reference value: 1.61%); format: functional
Outline: (§3)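 Log-phase MCF-7 cells treated at 0, 0.75, 1.5 and 3 µM for 48 h, washed with PBS, then stained with JC-1 in the dark per kit instructions. The percentage of cells with collapsed membrane potential was measured by flow cytometry relative to untreated control.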

MCF7 [16] = assay: Induction of apoptosis in human MCF7 cells assessed as early apoptotic cells at 3 uM after 48 hrs by Annexin V-FITC/PI staining based flow cytometry (reference value: 4.10%); format: functional
MCF7 [17] = assay: Induction of apoptosis in human MCF7 cells assessed as late apoptotic cells at 1.5 uM after 48 hrs by Annexin V-FITC/PI staining based flow cytometry (reference value: 1.99%); format: functional
MCF7 [18] = assay: Cell cycle arrest in human MCF7 cells assessed as accumulation at S phase at 1.5 uM after 48 hrs by propidium iodide staining based flow cytometry (reference value: 36.11%); format: functional
MCF7 [19] = assay: Induction of mitochondrial membrane depolarization in human MCF7 cells after 48 hrs by JC-1 staining based flow cytometry; format: functional, cell-based; outline: as §3
MCF7 [20] = assay: Cell cycle arrest in human MCF7 cells assessed as accumulation at G1 phase at 1.5 uM after 48 hrs by propidium iodide staining based flow cytometry (reference value: 41.49%); format: functional
MCF7 [21] = assay: Cell cycle arrest in human MCF7 cells assessed as accumulation at G1 phase at 3 uM after 48 hrs by propidium iodide staining based flow cytometry (reference value: 41.49%); format: functional
MCF7 [22] = assay: Cell cycle arrest in human MCF7 cells assessed as accumulation at G1 phase at 0.75 uM after 48 hrs by propidium iodide staining based flow cytometry (reference value: 41.49%); format: functional
MCF7 [23] = assay: Cell cycle arrest in human MCF7 cells assessed as accumulation at G1 phase after 48 hrs by propidium iodide staining based flow cytometry; format: functional
MCF7 [24] = assay: Cell cycle arrest in human MCF7 cells assessed as accumulation at G2/M phase at 0.75 uM after 48 hrs by propidium iodide staining based flow cytometry (reference value: 22.40%); format: functional
MCF7 [25] = assay: Induction of apoptosis in human MCF7 cells assessed as early apoptotic cells at 0.75 uM after 48 hrs by Annexin V-FITC/PI staining based flow cytometry (reference value: 4.10%); format: functional
MCF7 [26] = assay: Induction of apoptosis in human MCF7 cells assessed as necrotic cells at 1.5 uM after 48 hrs by Annexin V-FITC/PI staining based flow cytometry (reference value: 0.19%); format: functional
MCF7 [27] = assay: Induction of mitochondrial membrane depolarization in human MCF7 cells assessed as collapse of mitochondrial membrane potential at 0.75 uM after 48 hrs by JC-1 staining based flow cytometry (reference value: 1.61%); format: functional; outline: as §3
MCF7 [28] = assay: Induction of apoptosis in human MCF7 cells assessed as downregulation of Bcl-2 after 48 hrs by Western blot analysis; format: functional, cell-based; outline: as §2
MCF7 [29] = assay: Induction of apoptosis in human MCF7 cells assessed as late apoptotic cells at 0.75 uM after 48 hrs by Annexin V-FITC/PI staining based flow cytometry (reference value: 1.99%); format: functional
MCF7 [30] = assay: Induction of apoptosis in human MCF7 cells assessed as viable cells at 3 uM after 48 hrs by Annexin V-FITC/PI staining based flow cytometry (reference value: 93.72%); format: functional; conditions: MCF7, 48 h, read-out: Activity
MCF7 [31] = assay: Induction of mitochondrial membrane depolarization in human MCF7 cells assessed as collapse of mitochondrial membrane potential at 3 uM after 48 hrs by JC-1 staining based flow cytometry (reference value: 1.61%); format: functional; outline: as §3
MCF7 [32] = assay: Induction of apoptosis in human MCF7 cells assessed as viable cells at 1.5 uM after 48 hrs by Annexin V-FITC/PI staining based flow cytometry (reference value: 93.72%); format: functional; conditions: MCF7, 48 h, read-out: Activity
MCF7 [33] = assay: Cell cycle arrest in human MCF7 cells assessed as accumulation at G2/M phase at 3 uM after 48 hrs by propidium iodide staining based flow cytometry (reference value: 22.40%); format: functional

## COc1cc2oc(-c3ccc(OCCCCCOC(=O)c4ccc(N(CCCl)CCCl)cc4)cc3)cc(=O)c2c(O)c1OC
L02
  IC50: > 50 µM
MCF7 [1]
  IC50: > 50 µM
A549
  IC50: > 50 µM
Bel-7402
  IC50: 32.5 µM

## O=c1[nH]cc(F)c(=O)[nH]1 [FLUOROURACIL]
MCF7 [1]
  IC50: 27.9 µM
A549
  IC50: 2.05 µM
Bel-7402
  IC50: 18.7 µM

## O=C(OCCCCOc1ccc(-c2cc(=O)c3c(O)c(O)c(O)cc3o2)cc1)c1ccc(N(CCCl)CCCl)cc1
L02
  IC50: > 50 µM
MCF7 [1]
  IC50: 3.55 µM
A549
  IC50: 21.5 µM
Bel-7402
  IC50: 9.07 µM

## COc1cc2oc(-c3ccc(OCCCCOC(=O)c4ccc(N(CCCl)CCCl)cc4)cc3)cc(=O)c2c(O)c1OC
L02
  IC50: > 50 µM
MCF7 [1]
  IC50: > 50 µM
A549
  IC50: 47.3 µM
Bel-7402
  IC50: 25.7 µM

## O=C(OCCCOc1ccc(-c2cc(=O)c3c(O)c4c(cc3o2)OCCO4)cc1)c1ccc(N(CCCl)CCCl)cc1
L02
  IC50: > 50 µM
MCF7 [1]
  IC50: 45 µM
A549
  IC50: 44.5 µM
Bel-7402
  IC50: > 50 µM

## O=C(OCCCCCOc1ccc(-c2cc(=O)c3c(O)c(O)c(O)cc3o2)cc1)c1ccc(N(CCCl)CCCl)cc1
L02
  IC50: > 50 µM
MCF7 [1]
  IC50: 4.78 µM
A549
  IC50: 23.5 µM
Bel-7402
  IC50: 4.59 µM

## O=C(O)CCCc1ccc(N(CCCl)CCCl)cc1 [CHLORAMBUCIL]
L02
  IC50: > 50 µM
MCF7 [1]
  IC50: > 50 µM
A549
  IC50: > 50 µM
Bel-7402
  IC50: > 50 µM

## O=C(OCCCCOc1ccc(-c2cc(=O)c3c(O)c4c(cc3o2)OCCO4)cc1)c1ccc(N(CCCl)CCCl)cc1
L02
  IC50: > 50 µM
MCF7 [1]
  IC50: > 50 µM
A549
  IC50: > 50 µM
Bel-7402
  IC50: 37.6 µM

## O=C(OCCCOc1ccc(-c2cc(=O)c3c(O)c(O)c(O)cc3o2)cc1)c1ccc(N(CCCl)CCCl)cc1
MCF7 [2]
  Activity: Dose-dependent effect
MCF7 [3]
  Activity: Active
MCF7 [4]
  Activity: 34.67%
MCF7 [5]
  Activity: 29.04%
MCF7 [6]
  Activity: Dose-dependent effect
MCF7 [7]
  Activity: Active
MCF7 [8]
  Activity: Active
MCF7 [9]
  Activity: 18.56%
MCF7 [10]
  Activity: 0.17%
MCF7 [11]
  Activity: 26.73%
MCF7 [12]
  Activity: 19.85%
MCF7 [13]
  viability at 0.75 µM: 83.8%
MCF7 [14]
  Activity: 3.26%
MCF7 [15]
  Activity: 43.48%
L02
  IC50: > 50 µM
MCF7 [16]
  Activity: 38.48%
MCF7 [17]
  Activity: 9.46%
MCF7 [18]
  Activity: 30.44%
MCF7 [19]
  Activity: Dose-dependent effect
MCF7 [20]
  Activity: 50.99%
MCF7 [1]
  IC50: 1.5 µM
MCF7 [21]
  Activity: 59.49%
A549
  IC50: > 50 µM
MCF7 [22]
  Activity: 44.16%
MCF7 [23]
  Activity: Dose-dependent effect
MCF7 [24]
  Activity: 21.17%
MCF7 [25]
  Activity: 12.07%
MCF7 [26]
  Activity: 1.85%
MCF7 [27]
  Activity: 19.61%
MCF7 [28]
  Activity: Dose-dependent effect
MCF7 [29]
  Activity: 3.92%
Bel-7402
  IC50: 7.96 µM
MCF7 [30]
  viability at 3 µM: 31.5%
MCF7 [31]
  Activity: 64.8%
MCF7 [32]
  viability at 1.5 µM: 68.8%
MCF7 [33]
  Activity: 11.47%

## COc1cc2oc(-c3ccc(OCCCOC(=O)c4ccc(N(CCCl)CCCl)cc4)cc3)cc(=O)c2c(O)c1OC
L02
  IC50: > 50 µM
MCF7 [1]
  IC50: > 50 µM
A549
  IC50: > 50 µM
Bel-7402
  IC50: 27.8 µM

## O=C(OCCCCCOc1ccc(-c2cc(=O)c3c(O)c4c(cc3o2)OCCO4)cc1)c1ccc(N(CCCl)CCCl)cc1
L02
  IC50: > 50 µM
MCF7 [1]
  IC50: 34.7 µM
A549
  IC50: > 50 µM
Bel-7402
  IC50: 45.7 µM
